Where “and” joins values, the source holds several entries; their conditions need not be identical. Equal values may be shown once.
What was measured:
Cavia porcellus [1] = organism: Cavia porcellus; assay: Inotropic effect in electrically driven left atrium from reserpine-treated guinea pig without 8-phenyl theophylline at the concentration of 10 e-3 M; format: functional, Cardiac atrium
Outline: (§1)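 Paced left atrium from reserpine-pretreated, tyramine-unresponsive guinea pigs (0.5 g load, 1.5 Hz, 3-ms pulses). Cumulative additions of agent, 5 min each, with no 8-phenyltheophylline present. Developed tension as % increase over control. Mean ± SEM of six assays from six experiments; Student's t test against the 8-phenyltheophylline-treated preparations.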

Cavia porcellus [2] = organism: Cavia porcellus; assay: Inotropic response in electrically driven left atrium from reserpine-treated guinea pig without ADA at the concentration of 10 e-3 M; format: functional, Cardiac atrium
Outline: (§2)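 Control arm: electrically driven left atrium (1.5 Hz, 3-ms pulses, 0.5 g load) from guinea pigs given reserpine 2 mg/kg ip at 48 and 24 h, tyramine-unresponsive; no adenosine deaminase. Cumulative additions after 90 min equilibration, 5 min per concentration. Isometric developed tension, % over control; six assays from six experiments.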

Cavia porcellus [3] = organism: Cavia porcellus; assay: Inotropic response in electrically driven left atrium from reserpine-treated guinea pig without VER at the concentration of 5 x 10 e-4 M; format: functional, Cardiac atrium
Outline: (§3)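 Control arm without verapamil: left atrium from reserpinized guinea pigs (2 mg/kg ip, 48 and 24 h before), tyramine-unresponsive, paced at 1.5 Hz (3-ms pulses). Agents added cumulatively after 90 min equilibration, recorded 5 min each. Isometric developed tension as % increase over control; seven assays from seven experiments.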

Cavia porcellus [4] = organism: Cavia porcellus; assay: Inotropic effect in electrically driven left atrium from reserpine-treated guinea pig at the concentration of 10 e-4 M; format: functional, Cardiac atrium
Outline: (§4)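 Atria from reserpine-pretreated guinea pigs (2 mg/kg ip, 48 and 24 h), tyramine-unresponsive only. Left atrium loaded 0.5 g, paced at 1.5 Hz with 3-ms square pulses at 10–20% above threshold. Equilibrated 90 min. Agents added cumulatively, 5 min per concentration. Isometric developed tension expressed as % increase over control.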

Cavia porcellus [5] = organism: Cavia porcellus; assay: Inotropic response in electrically driven left atrium from reserpine-treated guinea pig without ADA at the concentration of 5 x 10 e-5 M; format: functional, Cardiac atrium; outline: as §2
Cavia porcellus [6] = organism: Cavia porcellus; assay: Inotropic response in electrically driven left atrium from reserpine-treated guinea pig with VER (10 e-7) at the concentration of 10 e-4 M; format: functional, Cardiac atrium
Outline: (§5)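 Left atrium from reserpine-treated guinea pigs (2 mg/kg ip, 48 and 24 h prior; tyramine 2 μg/mL check), paced at 1.5 Hz with 3-ms pulses. Verapamil 0.1 μM added 10 min before cumulative agent additions (5 min each), after 90 min equilibration. Isometric developed tension as % increase over control; seven assays from seven experiments.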

Cavia porcellus [7] = organism: Cavia porcellus; assay: Effect on contractile force of spontaneously beating atria from reserpine treated guinea pigs at the concentration of 2 x 10 e-3 M; format: functional
Cavia porcellus [8] = organism: Cavia porcellus; assay: Effect on frequency rate of spontaneously beating atria from reserpine treated guinea pigs at the concentration of 5 x 10 e-4 M; format: functional
Cavia porcellus [9] = organism: Cavia porcellus; assay: Inotropic response in electrically driven left atrium from reserpine-treated guinea pig with VER (10 e-7) at the concentration of 2 x 10 e-3 M; format: functional, Cardiac atrium; outline: as §5
Cavia porcellus [10] = organism: Cavia porcellus; assay: Effect on contractile force of spontaneously beating atria from reserpine treated guinea pigs at the concentration of 5x 10 e-5 M; format: functional
Cavia porcellus [11] = organism: Cavia porcellus; assay: Inotropic response in electrically driven left atrium from reserpine-treated guinea pig with ADA (2 units/ml) at the concentration of 2 x 10 e-3 M; format: functional, Cardiac atrium
Outline: (§6)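 Reserpinized guinea pigs (2 mg/kg ip, 48 and 24 h before death), tyramine-unresponsive atria. Electrically driven left atrium (1.5 Hz, 3-ms pulses, 0.5 g load) preincubated 20 min with adenosine deaminase after 90 min equilibration. Agents added cumulatively, 5 min per concentration. Developed tension recorded isometrically, % increase over control or % inhibition; six assays from six experiments, Student's t test.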

Cavia porcellus [12] = organism: Cavia porcellus; assay: Inotropic effect in electrically driven left atrium from reserpine-treated guinea pig at the concentration of 2 x 10 e-3 M; format: functional, Cardiac atrium; outline: as §4
Cavia porcellus [13] = organism: Cavia porcellus; assay: Inotropic effect in electrically driven left atrium from reserpine-treated guinea pig without 8-phenyl theophylline at the concentration of 2 x 10 e-3 M; format: functional, Cardiac atrium; outline: as §1
Cavia porcellus [14] = organism: Cavia porcellus; assay: Inotropic response in electrically driven left atrium from reserpine-treated guinea pig with VER (10 e-7) at the concentration of 10 e-5 M; format: functional, Cardiac atrium; outline: as §5
Cavia porcellus [15] = organism: Cavia porcellus; assay: Effect on contractile force of spontaneously beating atria from reserpine treated guinea pigs at the concentration of 10 e-3 M; format: functional
Cavia porcellus [16] = organism: Cavia porcellus; assay: Inotropic effect in electrically driven left atrium from reserpine-treated guinea pig without 8-phenyl theophylline at the concentration of 10 e-5 M; format: functional, Cardiac atrium; outline: as §1
Cavia porcellus [17] = organism: Cavia porcellus; assay: Inotropic effect in electrically driven left atrium from reserpine-treated guinea pig at the concentration of 5 x 10 e-4 M; format: functional, Cardiac atrium; outline: as §4
Cavia porcellus [18] = organism: Cavia porcellus; assay: Inotropic response in electrically driven left atrium from reserpine-treated guinea pig without VER at the concentration of 5 x 10 e-5 M; format: functional, Cardiac atrium; outline: as §3
Cavia porcellus [19] = organism: Cavia porcellus; assay: Inotropic response in electrically driven left atrium from reserpine-treated guinea pig with ADA (2 units/ml) at the concentration of 10 e-3 M; format: functional, Cardiac atrium; outline: as §6
Cavia porcellus [20] = organism: Cavia porcellus; assay: Effect on contractile force of spontaneously beating atria from reserpine treated guinea pigs at the concentration of 10 e-5 M; format: functional
Cavia porcellus [21] = organism: Cavia porcellus; assay: Inotropic response in electrically driven left atrium from reserpine-treated guinea pig without VER at the concentration of 10 e-5 M; format: functional, Cardiac atrium; outline: as §3
Cavia porcellus [22] = organism: Cavia porcellus; assay: Effect on contractile force of spontaneously beating atria from reserpine treated guinea pigs at the concentration of 10 e-4 M; format: functional
Cavia porcellus [23] = organism: Cavia porcellus; assay: Inotropic response in electrically driven left atrium from reserpine-treated guinea pig with ADA (2 units/ml) at the concentration of 5 x 10 e-5 M; format: functional, Cardiac atrium; outline: as §6
Cavia porcellus [24] = organism: Cavia porcellus; assay: Inotropic effect in electrically driven left atrium from reserpine-treated guinea pig without 8-phenyl theophylline at the concentration of 5 x 10 e-5 M; format: functional, Cardiac atrium; outline: as §1
Cavia porcellus [25] = organism: Cavia porcellus; assay: Effect on contractile force of spontaneously beating atria from reserpine treated guinea pigs at the concentration of 5x 10 e-4 M; format: functional
Cavia porcellus [26] = organism: Cavia porcellus; assay: Inotropic effect in electrically driven left atrium from reserpine-treated guinea pig at the concentration of 10 e-5 M; format: functional, Cardiac atrium; outline: as §4
Cavia porcellus [27] = organism: Cavia porcellus; assay: Inotropic response in electrically driven left atrium from reserpine-treated guinea pig with VER (10 e-7) at the concentration of 10 e-3 M; format: functional, Cardiac atrium; outline: as §5
Cavia porcellus [28] = organism: Cavia porcellus; assay: Effect on frequency rate of spontaneously beating atria from reserpine treated guinea pigs at the concentration of 2 x 10 e-3 M; format: functional
Cavia porcellus [29] = organism: Cavia porcellus; assay: Effect on frequency rate of spontaneously beating atria from reserpine treated guinea pigs at the concentration of 10 e-5 M; format: functional
Cavia porcellus [30] = organism: Cavia porcellus; assay: Inotropic response in electrically driven left atrium from reserpine-treated guinea pig with VER (10 e-7) at the concentration of 5 x10 e-5 M; format: functional, Cardiac atrium; outline: as §5
[31] = Logarithm of the sum of contributions of each atom to the total lipophilicity of the molecule; format: physicochemical; settings: octanol/water
Cavia porcellus [32] = organism: Cavia porcellus; assay: Inotropic response in electrically driven left atrium from reserpine-treated guinea pig without VER at the concentration of 10 e-3 M; format: functional, Cardiac atrium; outline: as §3
Cavia porcellus [33] = organism: Cavia porcellus; assay: Inotropic effect in electrically driven left atrium from reserpine-treated guinea pig without 8-phenyl theophylline at the concentration of 10 e-4 M; format: functional, Cardiac atrium; outline: as §1
Cavia porcellus [34] = organism: Cavia porcellus; assay: Inotropic response in electrically driven left atrium from reserpine-treated guinea pig with ADA (2 units/ml) at the concentration of 10 e-4 M; format: functional, Cardiac atrium; outline: as §6
Cavia porcellus [35] = organism: Cavia porcellus; assay: Inotropic response in electrically driven left atrium from reserpine-treated guinea pig without VER at the concentration of 10 e-4 M; format: functional, Cardiac atrium; outline: as §3
Cavia porcellus [36] = organism: Cavia porcellus; assay: Inotropic response in electrically driven left atrium from reserpine-treated guinea pig with VER (10 e-7) at the concentration of 5 x 10 e-4 M; format: functional, Cardiac atrium; outline: as §5

SMILES	Increase (Cavia porcellus [1]) [%]	Increase (Cavia porcellus [2]) [%]	Increase (Cavia porcellus [3]) [%]	Increase (Cavia porcellus [4]) [%]	Increase (Cavia porcellus [5]) [%]	Increase (Cavia porcellus [6]) [%]	Increase (Cavia porcellus [7]) [%]	Increase (Cavia porcellus [8]) [%]	Increase (Cavia porcellus [9]) [%]	Increase (Cavia porcellus [10]) [%]	Increase (Cavia porcellus [11]) [%]	Increase (Cavia porcellus [12]) [%]	Increase (Cavia porcellus [13]) [%]	Increase (Cavia porcellus [14]) [%]	Increase (Cavia porcellus [15]) [%]	Increase (Cavia porcellus [16]) [%]	Increase (Cavia porcellus [17]) [%]	Increase (Cavia porcellus [18]) [%]	Increase (Cavia porcellus [19]) [%]	Increase (Cavia porcellus [20]) [%]	also measured
CC(=O)c1cc(C#N)c(O)nc1C	56.71	42.05	62.96	38.06	13.32	28.47	64.11	11.61	88.84	27.64	80.21	67.13	62.73	12.63	65.35	12.62	48.67	28.29	37.93	13.9	Increase (Cavia porcellus [21]): 18.83%; Increase (Cavia porcellus [22]): 35.57%; Increase (Cavia porcellus [23]): 8.32%; Increase (Cavia porcellus [24]): 17.81%; Increase (Cavia porcellus [25]): 57.22%; Increase (Cavia porcellus [26]): 12.64%; Increase (Cavia porcellus [27]): 66.4%; Increase (Cavia porcellus [28]): 22.98%; Increase (Cavia porcellus [29]): 0.23% and 1.35%; Increase (Cavia porcellus [30]): 19.5%; logP [31]: -0.1; Increase (Cavia porcellus [32]): 77.46%; Increase (Cavia porcellus [33]): 28.87%; Increase (Cavia porcellus [34]): 10.08%; Increase (Cavia porcellus [35]): 37.34%; Increase (Cavia porcellus [36]): 55.47%
CC1CC(=O)c2ccc(O)nc2C1 (configuration not stated)	56.72	46.19	31.4	26.62	25	2.43	80.98	13.45	43.8	18.88	39.98	93.66	87.6	-0.32	46.09	4.64	37.23	11.6	20.63	4.28	Increase (Cavia porcellus [21]): 5.76%; Increase (Cavia porcellus [22]): 28.89%; Increase (Cavia porcellus [23]): 5.52%; Increase (Cavia porcellus [24]): 18.83%; Increase (Cavia porcellus [25]): 39.48%; Increase (Cavia porcellus [26]): 6.31%; Increase (Cavia porcellus [27]): 23.78%; Increase (Cavia porcellus [28]): 26.44%; Increase (Cavia porcellus [29]): 2.63% and 3.21%; Increase (Cavia porcellus [30]): 2.45%; logP [31]: 0.45; Increase (Cavia porcellus [32]): 45.89%; Increase (Cavia porcellus [33]): 24.77%; Increase (Cavia porcellus [34]): 9.12%; Increase (Cavia porcellus [35]): 17.96%; Increase (Cavia porcellus [36]): 14.7%
